According to ChEMBL document CHEMBL4265871, “Novel alkylated azoles as potent antifungals” (Eur J Med Chem, 2017):
Converted amounts (≈) assume the structure as drawn.

What was measured:
Candida albicans [1] = test: Antifungal activity against Candida albicans ATCC 10231 incubated for 48 hrs by modified CLSI M27-A3 protocol based method; assay type: functional; conditions: ATCC 10231, 48 h, read-out: MIC100
How it was run: (§1)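 For C. albicans ATCC 10231, C. krusei ATCC 6258 and C. parapsilosis ATCC 22019, MIC-0 was read, meaning complete growth inhibition. For azole controls, MIC-2 (50% growth inhibition) was reported instead. Caspofungin and voriconazole were tested here; other controls came from earlier work.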

Candida albicans [2] = test: Antifungal activity against Candida albicans ATCC 64124 incubated for 48 hrs by modified CLSI M27-A3 protocol based method; assay type: functional; conditions: ATCC 64124, 48 h
Candida albicans [3] = test: Antifungal activity against ITC and FLC-susceptible Candida albicans ATCC MYA-2876 incubated for 48 hrs by modified CLSI M27-A3 protocol based method; assay type: functional; conditions: ATCC MYA-2876, 48 h
How it was run: (§2)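 Because these Candida strains show trailing growth, MIC-2 was read, meaning 50% growth inhibition. Caspofungin and voriconazole were tested here; other controls came from earlier work.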

Candida albicans [4] = test: Antifungal activity against ITC and FLC-susceptible Candida albicans ATCC MYA-2310 incubated for 48 hrs by modified CLSI M27-A3 protocol based method; assay type: functional; conditions: ATCC MYA-2310, 48 h
Candida albicans [5] = test: Antifungal activity against ITC and FLC-resistant Candida albicans ATCC MYA-1003 incubated for 48 hrs by modified CLSI M27-A3 protocol based method; assay type: functional; conditions: ATCC MYA-1003, 48 h; how it was run: as §2
Candida parapsilosis = test: Antifungal activity against Candida parapsilosis ATCC 22019 incubated for 48 hrs by modified CLSI M27-A3 protocol based method; assay type: functional; conditions: Lodderomyces parapsilosis, ATCC 22019, 48 h; read-out: MIC100; how it was run: as §1
Aspergillus flavus = test: Antifungal activity against Aspergillus flavus ATCC MYA-3631 incubated for 48 hrs by CLSI M38-A2 protocol based method; assay type: functional; conditions: ATCC MYA-3631, 48 h, read-out: MIC100
Aspergillus nidulans = test: Antifungal activity against Aspergillus nidulans ATCC 38163 incubated for 48 hrs by CLSI M38-A2 protocol based method; assay type: functional; conditions: ATCC 38163, 48 h, read-out: MIC100
[6] = Toxicity in human A549 cells assessed as reduction in cell viability incubated for 24 hrs by resazurin dye based assay
How it was run: (§3)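 Toxicity tested in the nucleated lines A549 and BEAS-2B to give EC50 values. Selectivity index is EC50 against the mammalian line divided by the MIC against a given fungal strain.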

[7] = Toxicity in human BEAS2B cells assessed as reduction in cell viability incubated for 24 hrs by resazurin dye based assay; conditions: BEAS-2B cells; how it was run: as §3
[8] = Hemolytic activity in mouse erythrocytes assessed as hemolysis level at 15.6 ug/ml incubated for 1 hr at 37 degC; assay type: ADME, cell-based, Erythrocyte; conditions: read-out: Activity
How it was run: (§4)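 Mouse erythrocytes incubated 1 h at 37 °C with test agents over 1.95 to 125 µg/mL. Percent lysis is read for each concentration.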

[9] = Hemolytic activity in mouse erythrocytes assessed as hemolysis level at 31.3 ug/ml incubated for 1 hr at 37 degC; assay type: ADME, cell-based, Erythrocyte; conditions: read-out: Activity; how it was run: as §4
[10] = Hemolytic activity in mouse erythrocytes assessed as hemolysis level at 125 ug/ml incubated for 1 hr at 37 degC; assay type: ADME, cell-based, Erythrocyte; conditions: read-out: Activity; how it was run: as §4
[11] = Selectivity index, ratio of EC50 for toxicity in human A549 cells to MIC100 for antifungal activity against Candida albicans ATCC 10231; assay type: cell-based; conditions: read-out: Selectivity Index
How it was run: (§5)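 Selectivity index is the EC50 against the mammalian line (A549 or BEAS-2B) divided by the MIC against the given fungal strain.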

[12] = Selectivity index, ratio of EC50 for toxicity in human BEAS2B cells to MIC50 for antifungal activity against Candida albicans ATCC 64124; assay type: cell-based; conditions: BEAS-2B cells, read-out: Selectivity Index; how it was run: as §5
[13] = Selectivity index, ratio of EC50 for toxicity in human BEAS2B cells to MIC100 for antifungal activity against Candida albicans ATCC 10231; assay type: cell-based; conditions: BEAS-2B cells, read-out: Selectivity Index; how it was run: as §5
[14] = Selectivity index, ratio of EC50 for toxicity in human A549 cells to MIC50 for antifungal activity against ITC and FLC-susceptible Candida albicans ATCC MYA-2876; assay type: cell-based; conditions: read-out: Selectivity Index; how it was run: as §5
[15] = Selectivity index, ratio of EC50 for toxicity in human A549 cells to MIC50 for antifungal activity against ITC and FLC-resistant Candida albicans ATCC MYA-90819; assay type: cell-based; conditions: read-out: Selectivity Index; how it was run: as §5
[16] = Selectivity index, ratio of EC50 for toxicity in human A549 cells to MIC50 for antifungal activity against ITC and FLC-susceptible Candida albicans ATCC MYA-2310; assay type: cell-based; conditions: read-out: Selectivity Index; how it was run: as §5
[17] = Selectivity index, ratio of EC50 for toxicity in human A549 cells to MIC50 for antifungal activity against ITC and FLC-resistant Candida albicans ATCC 1237; assay type: cell-based; conditions: read-out: Selectivity Index; how it was run: as §5
[18] = Selectivity index, ratio of EC50 for toxicity in human A549 cells to MIC50 for antifungal activity against ITC and FLC-resistant Candida albicans ATCC MYA-1003; assay type: cell-based; conditions: read-out: Selectivity Index; how it was run: as §5
[19] = Selectivity index, ratio of EC50 for toxicity in human BEAS2B cells to MIC50 for antifungal activity against ITC and FLC-resistant Candida albicans ATCC MYA-1003; assay type: cell-based; conditions: BEAS-2B cells, read-out: Selectivity Index; how it was run: as §5
[20] = Selectivity index, ratio of EC50 for toxicity in human BEAS2B cells to MIC50 for antifungal activity against Candida glabrata ATCC 2001; assay type: cell-based; conditions: BEAS-2B cells, read-out: Selectivity Index; how it was run: as §5
[21] = Selectivity index, ratio of […] for toxicity in human A549 cells to MIC50 for antifungal activity against Aspergillus flavus ATCC MYA-3631; assay type: cell-based; conditions: read-out: Selectivity Index
[22] = Selectivity index, ratio of […] for toxicity in human BEAS2B cells to MIC50 for antifungal activity against Aspergillus flavus ATCC MYA-3631; assay type: cell-based; conditions: BEAS-2B cells, read-out: Selectivity Index
[23] = Selectivity index, ratio of […] for toxicity in human A549 cells to MIC50 for antifungal activity against Aspergillus nidulans ATCC 38163; assay type: cell-based; conditions: read-out: Selectivity Index
[24] = Selectivity index, ratio of […] for toxicity in human A549 cells to MIC50 for antifungal activity against Aspergillus terreus ATCC MYA-3633; assay type: cell-based; conditions: read-out: Selectivity Index
[25] = Selectivity index, ratio of […] for toxicity in human BEAS2B cells to MIC50 for antifungal activity against Aspergillus terreus ATCC MYA-3633; assay type: cell-based; conditions: BEAS-2B cells, read-out: Selectivity Index
in vitro = conditions: mouse, mouse erythrocytes
[26] = Selectivity index, ratio of EC50 for toxicity in human A549 cells to MIC50 for antifungal activity against Candida krusei ATCC 6258
[27] = Selectivity index, ratio of EC50 for toxicity in human BEAS2B cells to MIC50 for antifungal activity against Candida krusei ATCC 6258; conditions: BEAS-2B cells
[28] = Selectivity index, ratio of EC50 for toxicity in human A549 cells to MIC for antifungal activity against Candida parapsilosis ATCC 22019
[29] = Selectivity index, ratio of EC50 for toxicity in human BEAS2B cells to MIC for antifungal activity against Candida parapsilosis ATCC 22019; conditions: BEAS-2B cells

| Compound | MIC (Candida albicans [1]) | MIC50 (Candida albicans [2]) | MIC50 (Candida albicans [3]) | MIC50 (Candida albicans [4]) | MIC50 (Candida albicans [5]) | MIC (Candida parapsilosis) | MIC (Aspergillus flavus) | MIC (Aspergillus nidulans) | EC50 at 24 h [6] | EC50 at 24 h [7] | selectivity ratio [11] | selectivity ratio [12] | selectivity ratio [13] | selectivity ratio [14] | selectivity ratio [15] | selectivity ratio [16] | selectivity ratio [17] | selectivity ratio [18] | selectivity ratio [19] | selectivity ratio [20] | also measured |
| --- | --- | --- | --- | --- | --- | --- | --- | --- | --- | --- | --- | --- | --- | --- | --- | --- | --- | --- | --- | --- | --- |
| CCCCCC(O)(Cn1cncn1)c1ccc(F)cc1F (stereo not given) | 6.6 µM (≈ 1.95 µg/mL) | 26.4 µM (≈ 7.8 µg/mL) | 26.4 µM (≈ 7.8 µg/mL) | 26.4 µM (≈ 7.8 µg/mL) | 6.6 µM (≈ 1.95 µg/mL) | < 0.1 µM | 52.8 µM (≈ 15.6 µg/mL) | 3.3 µM (≈ 0.975 µg/mL) | > 31.3 µg/mL | > 31.3 µg/mL | 16 | 4 | 16 | 4 | 8 | 4 | 4 | 16 | 16 | 4 | hemolysis at 1 h, 15.6 ug/ml [8]: 0.9%; hemolysis at 1 h, 31.3 ug/ml [9]: 10.1%; hemolysis at 1 h, 125 ug/ml [10]: 45.4%; selectivity ratio [21]: 2; selectivity ratio [22]: 2; selectivity ratio [23]: 32; selectivity ratio [24]: 1; selectivity ratio [25]: 1; hemolysis at 1 h, 62.5 ug/ml (in vitro): 25.2%; selectivity ratio [26]: 130; selectivity ratio [27]: 130; selectivity ratio [28]: 1040; selectivity ratio [29]: 1040 |
| CCCC(O)(Cn1cncn1)c1ccc(Cl)cc1Cl (stereo not given) | 0.8 µM (≈ 0.24 µg/mL) | 13 µM (≈ 3.9 µg/mL) | 6.5 µM (≈ 1.95 µg/mL) | 13 µM (≈ 3.9 µg/mL) | 3.2 µM (≈ 0.961 µg/mL) | < 0.1 µM | 52 µM (≈ 15.6 µg/mL) | 6.5 µM (≈ 1.95 µg/mL) | > 31.3 µg/mL | > 31.3 µg/mL | 130 | 8 | 130 | 16 | 8 | 8 | 4 | 32 | 32 | 8 | selectivity ratio [21]: 2; selectivity ratio [22]: 2; selectivity ratio [23]: 16; selectivity ratio [24]: 8; selectivity ratio [25]: 8; selectivity ratio [26]: 522; selectivity ratio [27]: 522; selectivity ratio [28]: 1040; selectivity ratio [29]: 1040 |
| CCCCCC(O)(Cn1cncn1)c1ccc(F)cc1 (stereo not given) | 14.1 µM (≈ 3.91 µg/mL) | > 113 µM | 28.1 µM (≈ 7.79 µg/mL) | 14.1 µM (≈ 3.91 µg/mL) | > 113 µM | 1.7 µM (≈ 0.471 µg/mL) | > 113 µM | 14.1 µM (≈ 3.91 µg/mL) | > 31.3 µg/mL | 33 µg/mL (≈ 119 µM) | 8 | 1 | 8 | 4 | 32 | 8 | 16 | 1 | 1 | 4 | selectivity ratio [21]: 1; selectivity ratio [22]: 1; selectivity ratio [23]: 8; selectivity ratio [24]: 1; selectivity ratio [25]: 1; selectivity ratio [26]: 32; selectivity ratio [27]: 34; selectivity ratio [28]: 65; selectivity ratio [29]: 69 |
| CCCCCC(O)(Cn1cncn1)c1ccc(Cl)cc1 (stereo not given) | 6.6 µM (≈ 1.94 µg/mL) | 26.5 µM (≈ 7.79 µg/mL) | 53.1 µM (≈ 15.6 µg/mL) | 53.1 µM (≈ 15.6 µg/mL) | 6.6 µM (≈ 1.94 µg/mL) | 0.2 µM (≈ 0.0588 µg/mL) | > 106 µM | 26.5 µM (≈ 7.79 µg/mL) | > 31.3 µg/mL | > 31.3 µg/mL | 16 | 4 | 16 | 2 | 16 | 2 | 8 | 16 | 16 | 8 | selectivity ratio [21]: 1; selectivity ratio [22]: 1; selectivity ratio [23]: 4; selectivity ratio [24]: 1; selectivity ratio [25]: 1; selectivity ratio [26]: 261; selectivity ratio [27]: 261; selectivity ratio [28]: 522; selectivity ratio [29]: 522 |
